In ChEMBL document CHEMBL1287747, “Highly active antimycobacterial derivatives of benzoxazine” (2010) one finds MIC data, which are given here for 14 compounds.

Holding throughout (format): functional
Assay [1] deals with Mycobacterium tuberculosis. As to the kind of experiment: Antimycobacterial activity against Mycobacterium tuberculosis CNCTC My 331/88 after 14 days by microdilution method. The conditions noted are these: CNCTC My 331/88, 336 h. An outline of the steps:
(§1)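 Strains from the Czech National Collection of Type Cultures, tested by dilution micromethod in Šula semisynthetic medium. Incubated at 37 °C and read at 14 and 21 days. MIC is the lowest concentration inhibiting growth.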

Assay [2] deals with Mycobacterium tuberculosis. As to the kind of experiment: Antimycobacterial activity against Mycobacterium tuberculosis CNCTC My 331/88 after 21 days by microdilution method. Particulars: CNCTC My 331/88, 504 h. The procedure, abridged:
as §1

The test system of assay [3] is Mycobacterium avium. The experiment in a line: Antimycobacterial activity against Mycobacterium avium CNCTC My 330/88 after 14 days by microdilution method. The conditions noted are these: CNCTC My 330/88, 336 h. An outline of the steps: as §1
The test system of assay [4] is Mycobacterium avium. The experiment in a line: Antimycobacterial activity against Mycobacterium avium CNCTC My 330/88 after 21 days by microdilution method. The conditions noted are these: CNCTC My 330/88, 504 h. An outline of the steps:
as §1

Assay [5] concerns Mycobacterium kansasii. As to the kind of experiment: Antimycobacterial activity against Mycobacterium kansasii CNCTC My 235/80 after 14 days by microdilution method. The conditions noted are these: CNCTC My 235/80, 336 h. The procedure, abridged: as §1
For assay [6], the system named is Mycobacterium kansasii. The experiment in a line: Antimycobacterial activity against Mycobacterium kansasii CNCTC My 235/80 after 21 days by microdilution method. The conditions noted are these: CNCTC My 235/80, 504 h. An outline of the steps: as §1
Assay [7] deals with Mycobacterium kansasii. The experiment in a line: Antimycobacterial activity against Mycobacterium kansasii 6509/96 after 14 days by microdilution method. The conditions noted are these: 6509/96, 336 h. An outline of the steps: (§2)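 Clinical isolate that, unlike the standard strain, is not isoniazid-resistant. Tested by dilution micromethod in Šula semisynthetic medium, with compounds added in DMSO at final 1000 down to 0.25 µmol/L in twofold steps. Löwenstein-Jensen plate used as inoculum sterility and growth control. Incubated at 37 °C and read at 14 and 21 days. MIC is the lowest concentration inhibiting growth.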

Assay [8] has as its system Mycobacterium kansasii. As to the kind of experiment: Antimycobacterial activity against Mycobacterium kansasii 6509/96 after 21 days by microdilution method. The conditions noted are these: 6509/96, 504 h. The procedure, abridged: as §2

≈ marks a conversion by molar mass, not a printed value.

`NNC(=O)c1ccncc1` [ISONIAZID]: the MIC in assay [1] was 0.5 µM (≈ 0.0686 µg/mL); in assay [2], 0.5 µM (≈ 0.0686 µg/mL); against Mycobacterium avium [3], over 250 µM; in the assay on Mycobacterium avium [4], over 250 µM; against Mycobacterium kansasii [5], over 250 µM; against Mycobacterium kansasii [6] it was over 250 µM. In addition, the MIC in the assay with Mycobacterium kansasii [7] and in the assay with Mycobacterium kansasii [8] was 8 µM (≈ 1.1 µg/mL) in each case.
On to `CC(C)c1ccc(-n2c(=O)oc3cc(Cl)ccc3c2=O)cc1`, for which the MIC in assay [1] was determined as 4 µM (≈ 1.26 µg/mL); in assay [2] it was 4 µM (≈ 1.26 µg/mL); against Mycobacterium avium [3], 8 µM (≈ 2.53 µg/mL); in the assay with Mycobacterium avium [4], 16 µM (≈ 5.05 µg/mL); in the assay on Mycobacterium kansasii [5] it was 8 µM (≈ 2.53 µg/mL); in the assay on Mycobacterium kansasii [6] it was 16 µM (≈ 5.05 µg/mL). Besides, the MIC in the assay with Mycobacterium kansasii [7] and with Mycobacterium kansasii [8] was 8 µM (≈ 2.53 µg/mL) throughout.
As to `CCC(C)c1ccc(-n2c(=O)oc3ccc(Br)cc3c2=S)cc1` (stereo not given), the MIC amounted to 0.25 µM (≈ 0.0976 µg/mL) in assay [1]; 0.5 µM (≈ 0.195 µg/mL) in assay [2]; 16 µM (≈ 6.24 µg/mL) with Mycobacterium avium [3]; 32 µM (≈ 12.5 µg/mL) with Mycobacterium avium [4]; 4 µM (≈ 1.56 µg/mL) against Mycobacterium kansasii [5]; 8 µM (≈ 3.12 µg/mL) with Mycobacterium kansasii [6]. Besides, the minimal inhibitory concentration (MIC) against Mycobacterium kansasii [7] stood at 2 µM (≈ 0.781 µg/mL); against Mycobacterium kansasii [8] it was 4 µM (≈ 1.56 µg/mL).
Turning to `CC(C)c1ccc(-n2c(=S)oc3ccc(Cl)cc3c2=S)cc1`, the minimal inhibitory concentration (MIC) in assay [1] was 0.5 µM (≈ 0.174 µg/mL); in assay [2], 1 µM (≈ 0.348 µg/mL); in the assay on Mycobacterium avium [3], 32 µM (≈ 11.1 µg/mL); against Mycobacterium avium [4] it was 125 µM (≈ 43.5 µg/mL); against Mycobacterium kansasii [5], 8 µM (≈ 2.78 µg/mL); with Mycobacterium kansasii [6], 16 µM (≈ 5.57 µg/mL). The MIC against Mycobacterium kansasii [7] turned out to be 1 µM (≈ 0.348 µg/mL); in the assay on Mycobacterium kansasii [8], 2 µM (≈ 0.696 µg/mL).
On to `CCC(C)c1ccc(-n2c(=O)oc3cc(C)ccc3c2=S)cc1` (stereo not given), for which the MIC is 0.25 µM (≈ 0.0814 µg/mL) in assay [1]; 0.5 µM (≈ 0.163 µg/mL) in assay [2]; 0.5 µM (≈ 0.163 µg/mL) against Mycobacterium avium [3]; 0.5 µM (≈ 0.163 µg/mL) against Mycobacterium avium [4]; 1 µM (≈ 0.325 µg/mL) in the assay with Mycobacterium kansasii [5]; 2 µM (≈ 0.651 µg/mL) against Mycobacterium kansasii [6]. Moreover, the MIC turned out to be 0.5 µM (≈ 0.163 µg/mL) with Mycobacterium kansasii [7] and 1 µM (≈ 0.325 µg/mL) against Mycobacterium kansasii [8].
`Cc1ccc2c(=O)n(-c3ccc(C(C)C)cc3)c(=O)oc2c1` gave an MIC with Mycobacterium kansasii [7] of 32 µM (≈ 9.45 µg/mL).
As to `CCc1ccc(-n2c(=O)oc3ccc(Br)cc3c2=O)cc1`, the minimum inhibitory concentration (MIC) in assay [1] came out at 8 µM (≈ 2.77 µg/mL); in assay [2] it was 8 µM (≈ 2.77 µg/mL); against Mycobacterium avium [3], 32 µM (≈ 11.1 µg/mL); in the assay with Mycobacterium avium [4] it was 32 µM (≈ 11.1 µg/mL); in the assay on Mycobacterium kansasii [5], 8 µM (≈ 2.77 µg/mL); with Mycobacterium kansasii [6], 16 µM (≈ 5.54 µg/mL). Further, the MIC in the assay on Mycobacterium kansasii [7] and against Mycobacterium kansasii [8] was 16 µM (≈ 5.54 µg/mL) each time.
As to `CCc1ccc(-n2c(=O)oc3cc(Cl)ccc3c2=S)cc1`, the MIC in assay [1] worked out at 0.5 µM (≈ 0.159 µg/mL); in assay [2], 0.5 µM (≈ 0.159 µg/mL); in the assay on Mycobacterium avium [3], 8 µM (≈ 2.54 µg/mL); with Mycobacterium avium [4], 8 µM (≈ 2.54 µg/mL); in the assay with Mycobacterium kansasii [5], 8 µM (≈ 2.54 µg/mL); against Mycobacterium kansasii [6] it was 8 µM (≈ 2.54 µg/mL). Also, the MIC in the assay with Mycobacterium kansasii [7] and in the assay with Mycobacterium kansasii [8] was 8 µM (≈ 2.54 µg/mL) in each case.
In the case of `CC(C)c1ccc(-n2c(=S)oc3ccc(F)cc3c2=S)cc1`, the MIC in assay [1] worked out at 0.25 µM (≈ 0.0829 µg/mL); in assay [2], 0.5 µM (≈ 0.166 µg/mL); in the assay with Mycobacterium avium [3], 0.5 µM (≈ 0.166 µg/mL); in the assay with Mycobacterium avium [4], 1 µM (≈ 0.331 µg/mL); against Mycobacterium kansasii [5], 4 µM (≈ 1.33 µg/mL); in the assay with Mycobacterium kansasii [6] it was 8 µM (≈ 2.65 µg/mL). Besides, the MIC worked out at 2 µM (≈ 0.663 µg/mL) in the assay with Mycobacterium kansasii [7] and 4 µM (≈ 1.33 µg/mL) with Mycobacterium kansasii [8].
As to `CC(C)c1ccc(-n2c(=O)oc3ccc(Br)cc3c2=O)cc1`, the MIC in assay [1] was 2 µM (≈ 0.72 µg/mL); in assay [2] it was 4 µM (≈ 1.44 µg/mL); in the assay with Mycobacterium avium [3], 8 µM (≈ 2.88 µg/mL); in the assay with Mycobacterium avium [4], 16 µM (≈ 5.76 µg/mL); in the assay with Mycobacterium kansasii [5], 8 µM (≈ 2.88 µg/mL); in the assay with Mycobacterium kansasii [6] it was 8 µM (≈ 2.88 µg/mL). Besides, the MIC worked out at 4 µM (≈ 1.44 µg/mL) with Mycobacterium kansasii [7] and 8 µM (≈ 2.88 µg/mL) in the assay on Mycobacterium kansasii [8].
As for `Cc1ccc2c(=S)n(-c3ccc(C(C)C)cc3)c(=S)oc2c1`, the MIC in assay [1] amounted to 0.5 µM (≈ 0.164 µg/mL); in assay [2], 1 µM (≈ 0.327 µg/mL); against Mycobacterium avium [3], 0.5 µM (≈ 0.164 µg/mL); with Mycobacterium avium [4] it was 0.5 µM (≈ 0.164 µg/mL); in the assay with Mycobacterium kansasii [5] it was 2 µM (≈ 0.655 µg/mL); against Mycobacterium kansasii [6], 4 µM (≈ 1.31 µg/mL). The MIC against Mycobacterium kansasii [7] is 1 µM (≈ 0.327 µg/mL); against Mycobacterium kansasii [8], 2 µM (≈ 0.655 µg/mL).
In the case of `CCC(C)c1ccc(-n2c(=S)oc3ccc(Br)cc3c2=S)cc1` (stereo not given), the MIC was 1 µM (≈ 0.406 µg/mL) in assay [1]; 2 µM (≈ 0.813 µg/mL) in assay [2]; 32 µM (≈ 13 µg/mL) in the assay on Mycobacterium avium [3]; 32 µM (≈ 13 µg/mL) with Mycobacterium avium [4]; 4 µM (≈ 1.63 µg/mL) against Mycobacterium kansasii [5]; 8 µM (≈ 3.25 µg/mL) in the assay with Mycobacterium kansasii [6]. In addition, the results for the minimal inhibitory concentration (MIC) in the assay with Mycobacterium kansasii [7] and against Mycobacterium kansasii [8] were 2 µM (≈ 0.813 µg/mL) and 4 µM (≈ 1.63 µg/mL), respectively.
In the assay on Mycobacterium kansasii [7], `CCC(C)c1ccc(-n2c(=O)oc3cc(C)ccc3c2=O)cc1` (stereo not given) showed an MIC of 32 µM (≈ 9.9 µg/mL).
Turning to `Cc1ccc(-n2c(=O)oc3ccc(Br)cc3c2=O)cc1`, the MIC came to 16 µM (≈ 5.31 µg/mL) in assay [1]; 16 µM (≈ 5.31 µg/mL) in assay [2]; 31 µM (≈ 10.3 µg/mL) against Mycobacterium avium [3]; 31 µM (≈ 10.3 µg/mL) against Mycobacterium avium [4]; 62 µM (≈ 20.6 µg/mL) in the assay on Mycobacterium kansasii [6].
